Assay results reported in ChEMBL document CHEMBL2311444, “Synthesis of derivatives of the keto-pyrrolyl-difluorophenol scaffold: some structural aspects for aldose reductase inhibitory activity and selectivity” (Bioorg Med Chem, 2013).

Experiments:
[1] = target: Aldo-keto reductase family 1 member B1 (Rattus norvegicus, UniProt P07943); experiment: Inhibition of Fischer-344 rat lens ALR2 by spectrophotometry
[2] = target: Aldo-keto reductase family 1 member A1 (Rattus norvegicus, UniProt P51635); experiment: Inhibition of Fischer-344 rat kidney ALR1 using D-glycuronate as substrate by spectrophotometry
[3] = organism: Rattus norvegicus; experiment: Selectivity index, ratio of IC50 for Fischer-344 rat kidney ALR1 to IC50 for Fischer-344 rat lens ALR2; type: tissue-based; conditions: Lens of camera-type eye
Method in brief: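 Selectivity index calculated from the IC50 values of two spectrophotometric NADPH-consumption assays (340 nm). Rat kidney ALR1 was measured at 37 °C and rat lens ALR2 at 30 °C. Each IC50 was derived by least-squares fitting of triplicate five-concentration log(dose)–response data.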

[4] = target: Aldo-keto reductase family 1 member A1 (Rattus norvegicus) (UniProt P51635); experiment: Inhibition of Fischer-344 rat kidney ALR1 using D-glycuronate as substrate at 10' -5 M by spectrophotometry
Aldo-keto reductase family 1 member A1 (Rattus norvegicus), sequence (P51635 whole entry, looked up): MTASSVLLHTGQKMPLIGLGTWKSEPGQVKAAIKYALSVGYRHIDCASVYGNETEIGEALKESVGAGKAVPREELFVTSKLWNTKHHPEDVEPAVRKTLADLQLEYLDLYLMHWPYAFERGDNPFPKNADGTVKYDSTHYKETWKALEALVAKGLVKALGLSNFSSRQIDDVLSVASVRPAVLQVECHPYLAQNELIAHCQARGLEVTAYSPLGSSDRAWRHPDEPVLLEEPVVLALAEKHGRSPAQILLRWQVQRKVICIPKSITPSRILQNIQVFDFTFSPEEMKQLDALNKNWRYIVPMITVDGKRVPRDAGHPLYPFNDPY

Aldo-keto reductase family 1 member A1, sequence (P51635 whole entry, looked up): as above

Compound | IC50 [1] [nM] | IC50 [2] [nM] | Ratio IC50 [3] | inhibition [4] [%]
O=C(c1ccn(-c2cc(F)c(O)c(F)c2)c1)c1ccc(Br)cc1F | 400 | 4310 |  | 
O=C(c1ccc(OC(F)(F)F)cc1)c1cccn1-c1cc(F)c(O)c(F)c1 | 520 | 16200 | 31.1 | 30.9
O=C(c1ccc(-c2ccccc2)cc1)c1ccn(-c2cc(F)c(O)c(F)c2)c1 | 2300 | 5630 | 1.87 | 72.8
O=C(c1ccc(Br)cc1F)c1cccn1-c1cc(F)c(O)c(F)c1 | 190 | 190 | 1 | 96.8
O=C(c1ccc(OC(F)(F)F)cc1)c1ccn(-c2cc(F)c(O)c(F)c2)c1 | 750 | 13100 | 17.5 | 38
O=C(c1ccc(-c2ccccc2)cc1)c1cccn1-c1cc(F)c(O)c(F)c1 | 510 | 121000 | 238 | 5.85
O=C(c1cccn1-c1cc(F)c(O)c(F)c1)C(F)(F)F | 930 | 18900 | 20.3 | 26.5
